Most compounds without a hit are left out; they make up all but 1.3% or so of the library.
FN deposition inh = fibronectin deposition inhibition | AH1F fibroblasts, Alexa488-fibronectin deposition fluorescence, overnight | inhibition, % at 12.6 µM | hit rate 0.086% among 350,000 | AID 743247;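 active = mean inhibition across replicates of 30% or more, regardless of how many single replicates reach that level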;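 also: positive control wells lacked labelled fibronectin entirely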
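Assay system: AH1F fibroblasts / Quantity: 10000 cells per well / Medium: DMEM plus 2% serum, read in PBS / Reagent: labelled fibronectin 24 nM / Dosing: single dose, pinned / Times: 1 h cell attachment, overnight exposure to compound and label / Signal: fluorescence, ex 485 nm, em 525 nm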
AF4-AF9 inh = blocks AF4 peptide binding to human AF9 | P42568 | AlphaScreen, biotin-AF4 peptide binding to FLAG-AF9 | inhibition, % at 10 µM | hit rate 0.47% among 350,000;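 active = every replicate reaching a set inhibition limit, whatever the replicate mean, cut at about 25% in these data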;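 also: 0% = plate neutral control median and 100% = total signal loss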
ERp5 inh = ERp5 (human) disulfide isomerase inhibition; inhibition, % at 9.99 µM; ERp5 insulin aggregation, absorbance 650 nm, 90 min; hit rate 0.05% among 350,000; AID 651711;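 active = mean replicate inhibition above about 25%, with every replicate also reaching it, limit read from the data, passing the limit was not always enough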
SIRT5 inh = blocks human SIRT5 desuccinylation of peptide; Purified SirT5, succinyl-peptide AMC, trypsin-coupled fluorescence; inhibition, % at 15 µM; hit rate 1.1% among 330,000; in the data active = inhibition above about 15%
PDI turbidity = inhibitors of human protein disulfide isomerase | P07237 | PDI insulin aggregation turbidity, A650, 90 min | inhibition, % at 10 µM | hit rate 0.052% among 350,000 | AID 588391;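 active = mean inhibition across replicates of 30% or more, whatever share of single replicates reach that level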
Target sequence (P07237 whole entry, looked up): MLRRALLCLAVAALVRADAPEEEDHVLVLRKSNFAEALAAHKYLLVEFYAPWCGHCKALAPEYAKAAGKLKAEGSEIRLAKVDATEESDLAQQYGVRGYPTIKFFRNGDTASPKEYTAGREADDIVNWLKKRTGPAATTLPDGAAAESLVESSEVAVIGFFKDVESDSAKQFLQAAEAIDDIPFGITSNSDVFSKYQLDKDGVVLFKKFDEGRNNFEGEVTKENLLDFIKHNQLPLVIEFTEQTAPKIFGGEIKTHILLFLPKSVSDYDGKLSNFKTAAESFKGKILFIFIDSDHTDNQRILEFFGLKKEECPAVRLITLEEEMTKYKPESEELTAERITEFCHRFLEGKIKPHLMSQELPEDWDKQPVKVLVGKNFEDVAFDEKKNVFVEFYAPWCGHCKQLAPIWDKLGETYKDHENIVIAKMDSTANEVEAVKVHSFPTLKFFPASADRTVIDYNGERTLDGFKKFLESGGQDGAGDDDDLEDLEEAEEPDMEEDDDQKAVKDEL
Numbers without * were called inactive; ? = inconclusive; / = no result shown.

SMILES	FN deposition inh	AF4-AF9 inh	ERp5 inh	SIRT5 inh	PDI turbidity
CCC1CCc2sc(C(=O)OCC(=O)N(CCOC)c3c(N)n(Cc4ccccc4)c(=O)[nH]c3=O)cc2C1 (stereo unspecified)	5	0	-3	1	4
Cc1ccc(-c2cn3cccnc3n2)cc1NC(=O)c1cccs1	-5	/	/	/	-12
CCC(=O)Nc1ccc2c(c1)C(=O)N(C)C[C@H](OC)[C@@H](C)CN(C(=O)c1ccccn1)[C@@H](C)CO2	-12	26*	0	1	/
C[C@H]1CN([C@@H](C)CO)C(=O)Cc2cc(NC(=O)Nc3cccc4ccccc34)ccc2O[C@H]1CN(C)C(=O)Nc1cccc2ccccc12	/	0	26*	11	/
CC1=NN(C(=O)c2ccc(Cn3cc([N+](=O)[O-])cn3)cc2)C(O)(C(F)(F)F)C1 (stereo unspecified)	-3	-1	?	18*	-2
O=C(NCc1ccccc1)C(c1ccco1)N(C(=O)c1csnn1)C1CC1 (stereo unspecified)	2	41*	-1	-4	0
CC1(C)Cc2c(c(-c3ccco3)nc3sc4c(NCCO)ncnc4c23)CO1	10	-1	2	10	0
O=C(NCc1ccc(Cl)cc1)c1ccc2c(=O)n(CC3CCCO3)c(=S)[nH]c2c1 (stereo unspecified)	3	1	0	16*	-2
O=C(O)c1cccc(NC2=C(Cl)C(=O)c3ccccc3C2=O)c1	11	-3	3	112*	7
CCS(=O)(=O)N1CC2(C1)CN(S(=O)(=O)c1cn(C)cn1)[C@@H](CO)c1[nH]c3cc(OC)ccc3c12	3	-6	1	30*	/
CC(C)N(C(=O)CC1ON(C)C(=O)N1c1ccc(Cl)cc1)C(C)C (stereo unspecified)	10	-1	3	-2	-5
CCc1ccc(NC(=O)CSc2nnc(-c3ccco3)o2)cc1	31*	0	1	-1	3
CO/N=C/C(C#N)=C/c1cc(C(=O)c2ccccc2)cn1C	10	-1	-1	-2	1
Clc1ccccc1OCCNc1nc(NCC2CC2)nc2ccsc12	-1	0	-6	23*	14
CCCNC(=O)N1CC2(C1)[C@H](c1ccccc1)[C@@H](CO)N2Cc1cccc(F)c1	/	-3	-1	0	/
Cc1ccc(S(=O)(=O)N[C@H]2CC[C@H](CC(=O)N3CCN(c4ccccc4)CC3)O[C@H]2CO)cc1	/	-3	3	-4	/
CN1C(=O)c2oc3ccccc3c(=O)c2C1c1cccnc1 (stereo unspecified)	14	-6	-2	1	-3
COC(=O)C[C@H]1C=C[C@@H](NS(=O)(=O)c2ccc(OC)cc2)[C@H](CO)O1	-1	-2	7	-1	/
COc1ccc(S(=O)(=O)N2c3ccccc3OCC2CC(=O)O)cc1 (stereo unspecified)	-1	-1	1	-5	2
C[C@H](CO)N1C[C@H](C)[C@@H](CN(C)Cc2ccccc2)Oc2ccc(N(C)C)cc2CC1=O	/	17	1	-3	/
COc1ccc(NC(=O)N(C)C[C@@H]2Oc3cc(C#CCC(C)C)ccc3S(=O)(=O)N([C@@H](C)CO)C[C@@H]2C)cc1	/	6	3	29*	/
O=C(c1cccc(F)c1)N1CCN(C(=O)C2CC2)CC1	8	/	/	/	0
O=C(NCC[C@H]1CC[C@H](NS(=O)(=O)c2ccc(Cl)cc2)[C@H](CO)O1)Nc1ccc(F)cc1	-2	30*	1	1	/
CC(C)Sc1nc2c(cnn2-c2ccccc2)c(=O)[nH]1	-1	36*	-7	-2	14
CC(C)n1c(O)c(N=NC(=O)C2COc3ccccc3O2)c2ccccc21 (stereo unspecified)	/	39*	3	-2	-4
SMILES	FN deposition inh	AF4-AF9 inh	ERp5 inh	SIRT5 inh	PDI turbidity
C/C=C/c1ccc([C@H]2[C@@H](CO)N(C(=O)CC)[C@@H]2CN(C)C(=O)NC(C)C)cc1	-11	-7	-2	18*	/
COc1cccc(CNC(=O)COC(=O)C2CC3CCCC(C2)C3=O)c1 (stereo unspecified)	-2	-8	-1	-6	-5
Cc1nc2ccccc2c(=O)n1/N=C/c1ccc(C(C)C)cc1	-1	4	1	-1	10
Cc1noc(C)c1COC(=O)C(c1ccccc1)c1ccccc1	-2	-2	-3	16*	1
COc1ccccc1C1Nc2ccccc2NC2=C1C(=O)CC(C)(C)C2 (stereo unspecified)	-2	1	6	5	-9
C[C@H]1CN=C(Nc2ccccc2)N1CCC1CCCCC1	5	4	4	22*	-4
C[C@H](CO)N1C[C@H](C)[C@@H](CN(C)Cc2ccc(Cl)c(Cl)c2)Oc2ccc(NS(=O)(=O)c3ccc(Cl)cc3)cc2CC1=O	-6	0	1	25*	/
CCCCn1c(N)c(N(CCOC)C(=O)C2CCN(S(=O)(=O)c3ccc(F)cc3)CC2)c(=O)[nH]c1=O	9	-13	-3	-1	-3
C[C@@H]1CN([C@H](C)CO)C(=O)c2cccc(NC(=O)Nc3ccc4c(c3)OCO4)c2O[C@@H]1CN(C)S(=O)(=O)c1cn(C)cn1	-6	0	3	16*	/
Cc1cc(-c2cc(C)c(N)cc2C)c(C)cc1N	-7	5	-3	19*	-9
COc1ccc(NC(=O)Nc2ccc3c(c2)C(=O)N([C@H](C)CO)C[C@@H](C)[C@@H](CN(C)Cc2ccc(C(=O)Nc4ccccc4N)cc2)O3)cc1	-15	-2	-11	7	/
COc1ccc(S(=O)(=O)N2CCOCC2)cc1NC(=O)CSc1n[nH]c(C(C)C)n1	-19	-4	4	20*	-3
CCCn1c(O)c(/C=C2\C=NN=C2c2ccccc2)sc1=S	/	/	/	/	-1
NC(=O)C1CCCN(Cc2ccc3ccccc3c2)C1 (stereo unspecified)	-1	-4	-1	3	2
COc1ccc(S(=O)(=O)N(C)C[C@@H]2OCCCC[C@H](C)Oc3ccc(NC(=O)Nc4ccc(C(F)(F)F)cc4)cc3C(=O)N([C@@H](C)CO)C[C@@H]2C)cc1	-6	-10	6	-1	/
CCN1C(C#N)=C(C#N)N=C(C)CC1(C)C	-4	0	-4	-2	-1
COc1ccc2c3c(n(C)c2c1)[C@H](CO)NCC31CN(Cc2cc(-c3ccccc3)on2)C1	13	40*	-2	/	/
O=C1NC(=S)/C(=C\c2ccc(-c3ccccc3Cl)o2)S1	-3	/	/	/	-4
COc1ccccc1-c1ccc2c(c1)O[C@H](CN(C)S(=O)(=O)c1ccc(F)cc1)[C@H](C)CN([C@H](C)CO)S2(=O)=O	/	1	8	26*	/
CC1=Nc2ccc(C)cc2/C1=C/c1c(N)n2nc(CC(=O)N3CCOCC3)sc2nc1=O	-4	-3	-3	-1	2

Screening results deposited in PubChem by Broad Institute.
